E-selectin induc – E-selectin induction on HUVECs; P16581; HUVEC E-selectin immunofluorescence imaging; normalized: neutral wells 0, TNF-alpha wells 100; activation, % at 7.58 µM; hit rate 0.37% among 260,000; AID 686992;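 active = mean E-selectin-positive cell signal at least 10% of the positive control, reached in at least 60% of replicates, without over 20% cell loss; inconclusive = no rule given, readout overlaps actives, possibly toxicity-flagged; inactive = the rest, including those meeting only one limit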
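System: HUVEC / Compound: single concentration / Signal: immunofluorescence imaging / Read-out: percent E-selectin-positive cells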
FN deposition inh – fibronectin deposition inhibition. AID 743247. hit rate 0.086% among 350,000. inhibition, % at 12.6 µM. AH1F fibroblasts, Alexa488-fibronectin deposition fluorescence, overnight;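 active = mean inhibition across replicates of 30% or more, regardless of how many single replicates reach that level; inconclusive = mean under 30% yet at least half of replicates reach 30%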
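Measured by – fluorescence 485/525 nm · System – AH1F fibroblast monolayer, labelled fibronectin deposition · Amount – 10000 cells per well · Buffer or medium – serum-reduced DMEM (2% serum) · Doses – single dose, pinned · Also added – fluorescent fibronectin at 24 nM final · Schedule – 1 h cell attachment, overnight exposure to compound and label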
C2C12 statin – protects C2C12 myotubes from simvastatin toxicity; ATP luminescence, 48 h; scaled: DMSO 0, geranylgeraniol control 100; AID 602340; rescue of ATP level, % at 7.49 µM; hit rate 0.78% among 330,000;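 active = mean ATP rescue above about 67%, or every replicate alone reaching that limit, limit read from the data, passing the limit was not always enough; inconclusive = no clear call, values can overlap the other calls; inactive = mean under the limit and some replicate under it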;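 note: myotubes were challenged with 10 µM simvastatin during compound exposure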
SIRT5 block – sirtuin-5 (human) deacylase inhibition. hit rate 1.1% among 330,000. Purified SirT5, succinyl-peptide AMC, trypsin-coupled fluorescence. inhibition, % at 15 µM; in the data active = inhibition above about 15%; inconclusive = no clear call, values can overlap the other calls
Target sequence (Q9NXA8 whole entry, looked up): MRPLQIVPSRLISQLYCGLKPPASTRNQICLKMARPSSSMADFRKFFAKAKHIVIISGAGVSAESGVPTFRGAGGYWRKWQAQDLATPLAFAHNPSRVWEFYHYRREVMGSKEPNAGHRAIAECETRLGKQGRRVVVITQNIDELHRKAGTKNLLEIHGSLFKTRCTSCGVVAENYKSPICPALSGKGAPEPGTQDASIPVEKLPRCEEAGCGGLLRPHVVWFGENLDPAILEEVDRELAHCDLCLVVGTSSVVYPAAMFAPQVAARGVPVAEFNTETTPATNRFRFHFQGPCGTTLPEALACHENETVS
FGF22 binding – binders of recombinant human FGF22 by thermal shift; AID 651658; hit rate 1.5% among 340,000; SYPRO orange fluorescence; percent of sucrose octasulfate shift, DMSO zero; activity (Tm shift, normalised), % at 9.99 µM; Q9HCT0;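 active = mean Tm shift, scaled 0 neutral to 100 positive control, at about 1.3% or above, every replicate too, limit read from the data; inconclusive = no clear call, values can overlap the other calls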
Target sequence (Q9HCT0 whole entry, looked up): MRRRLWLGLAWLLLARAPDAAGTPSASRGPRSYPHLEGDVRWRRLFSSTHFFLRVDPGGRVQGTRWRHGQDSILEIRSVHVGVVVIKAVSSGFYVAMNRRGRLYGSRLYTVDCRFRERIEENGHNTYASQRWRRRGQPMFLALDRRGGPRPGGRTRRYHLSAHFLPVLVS
rRNA inh HTS – inhibits bacterial ribosomal RNA function over humanized ribosomes; E. coli WT GFP vs humanized-ribosome RFP mutants, fluorescence, 24 h; stronger effect = lower value; DMSO median 0, no signal -100; hit rate 1.6% among 350,000; GFP signal change (wild-type ribosome), % (no concentration beside the values);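 active = significant combined selectivity score with lowered wild-type GFP, culture density cut under 30%, mutant RFP and density less affected; inactive = any of these conditions unmet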
Numbers stand for hits; 0 = inactive; ? = inconclusive; - = not tested or not shown; ! = not confirmed by another sample. Only some compounds are listed: those with a hit (about 4% of all), similar ones and a draw of the others.

SMILES	E-selectin induc	FN deposition inh	C2C12 statin	SIRT5 block	FGF22 binding	rRNA inh HTS
Cc1cccc(C(=O)N[C@H](C(=O)Nc2ncc(C)s2)C(C)C)c1	0	0	-	0	0	0
Cc1ccc(S(=O)(=O)N(C)C[C@H]2Oc3ccc(NS(=O)(=O)c4cn(C)cn4)cc3C(=O)N([C@@H](C)CO)C[C@@H]2C)cc1	0	-	0	-	-	0
C[C@H](CO)N1C[C@H](C)[C@@H](CN(C)Cc2ccccc2)Oc2ccc(NC(=O)Nc3ccccc3)cc2CC1=O	-	-	0	0	0	0
O=C(O)c1cccc(N2C(=O)/C(=C/c3ccc(SCc4ccc(Cl)cc4)o3)SC2=S)c1	-	0	-	20.9	-	0
CC(C)NC(=O)Nc1ccc2c(c1)CC(=O)N([C@@H](C)CO)C[C@H](C)[C@@H](CN(C)Cc1ccc(C(=O)O)cc1)O2	37.2	-	0	0	0	0
Cc1cccc(NC(=O)/C(C#N)=C/c2ccccc2O)n1	-	0	0	0	0	0
COc1cccc(CN(C)C(=O)c2ccc(S(=O)(=O)Nc3ccccc3F)cc2)c1OC	-	0	0	0	0	0
COc1ccc(Sc2cc(C(F)(F)F)nc(-c3ccccn3)n2)cc1	0	0	0	-	-	-
COc1ccc(OCC(=O)N/N=C2\CCCCc3ccccc32)cc1	0	0	-	0	0	-28.9
CC(C)CCNC(=O)C1CCN(c2nc3ccccc3o2)CC1	-	0	0	-	-	-
Cc1cccnc1-n1c(CCN2C(=O)c3ccccc3C2=O)nc2ccccc2c1=O	-	-	72	-	-	-
COc1ccc(NCC(=O)N/N=C2\CCc3ccccc32)cc1	0	0	-	0	0	0
COc1ccc(/C=C/C(=O)NC(=S)NCC2CCCO2)cc1 (centres undefined)	-	-	-	0	43.7	0
COc1ccc(C(=O)OCC(=O)NCc2cccs2)c(OC)c1OC	0	0	0	0	0	0
CC(=O)Nc1ccc2c(c1)C(=O)N(C)C[C@@H](C)[C@@H](CN(C)C(=O)OC(C)(C)C)O2	-	0	-	-	-	0
O=[N+]([O-])c1cccc(COc2cccc(CN3CCCCC3)c2)c1	0	0	0	-	43	0
CCN(CC)S(=O)(=O)c1ccc(-c2nnco2)cc1	-	-	0	-	-	-
CCn1nnc(NC(=S)NC(=O)c2ccc(-c3cccc(Cl)c3)o2)n1	-	0	-	0	0	-21
COc1ccc(NCC(=O)Nc2ccc(Cl)cc2C)c(OC)c1	-	-	0	0	0	-19.2
O=c1cc(CN2CCN(Cc3ccccc3)CC2)c2cc3c(cc2o1)CCC3	-	0	114.6	0	0	0
O=S1(=O)Nc2c(ccc3cccnc23)-c2ccccc21	-	-	109	-	-	-
COc1ccc(N(C(=O)Nc2ccc(Cl)cc2)C2=NCCC2)cc1	-	-	0	0	0	-36.0
COc1cc(N)c(Cl)cc1C(=O)OCC(=O)NCc1cccs1	72.9	0	0	0	0	0
COc1cccc(C(=O)Nc2ccc3c(c2)OC[C@H](C)N(CCc2ccccc2)C[C@@H](C)[C@@H](OC)CN(C)C3=O)c1	0	0	0	0	0	-24.8!
C[C@H]1CN([C@@H](C)CO)C(=O)c2cc(NC(=O)CCC(F)(F)F)ccc2O[C@H]1CN(C)C(=O)Nc1ccc(C(F)(F)F)cc1	0	-	0	0	0	0
SMILES	E-selectin induc	FN deposition inh	C2C12 statin	SIRT5 block	FGF22 binding	rRNA inh HTS
C[C@H](CO)N1C[C@H](C)[C@H](CN(C)C(=O)CN(C)C)Oc2ncc(C#Cc3ccccc3)cc2C1=O	0	0	0	0	0	0
COc1ccc(Cl)cc1NC(=O)CN(C)C(=O)Cn1[nH]c(=O)c2ccccc2c1=O	0	0	0	0	0	-20.1
COc1cc(/C=N/Nc2ncc(C(F)(F)F)cc2Cl)cc(OC)c1O	0	0	0	-	-	-
CCOc1ccc(Nc2nc(N3CCCC3)nc(N3CCN(c4ccc(OC)cc4)CC3)n2)cc1	0	-	-	-	0	0
COC(=O)CSc1nnc(CNC(=O)c2ccc(S(=O)(=O)N(C)C)cc2)n1C	0	0	-	0	43	0
CCN(CC)C(=O)[C@H]1C[C@H](CC(=O)NC(C)(C)C)C(=O)N2CCc3c([nH]c4cc(CCC(=O)N(C)C)ccc34)[C@]12C	0	0	0	30.9	0	0
C/C(=N\NC(=O)C1COc2ccccc2O1)c1cc2ccccc2o1 (centres undefined)	-	0	0	0	44.0	0
CN1C[C@H]2[C@@H](c3ccccc31)[C@@H](CO)N2C(=O)C1CCCC1	0	0	0	0	0	0
CCC(C(=O)Nc1cccc(C(=O)O)c1C)c1ccccc1 (centres undefined)	0	0	-	0	43	0
O=C([C@@H]1[C@@H](CO)[C@@H]2Cn3c(cccc3=O)[C@H]1N2C(=O)CC1CC1)N1CCCCC1	0	-	0	0	0	0
CO[C@H]1CN(C)C(=O)c2ccc(NC(=O)C3CC3)cc2OC[C@@H](C)N(C(=O)c2ccccc2F)C[C@H]1C	0	0	0	18.4	0	0
CCn1c(CNc2ccc(F)cc2)nnc1SCC#N	-	0	-	0	0	0
COc1ccccc1/C=C/C(=O)NC(=S)NCC1CCCO1 (centres undefined)	0	0	0	0	0	-25.0
O=C(CCn1c(SCC(=O)NCc2ccco2)nc2ccccc2c1=O)NCCc1ccccc1	-	0	102	-	-	-
CCCC(=O)Nc1ccc2c(c1)C(=O)N(C)C[C@@H](OC)[C@H](C)CN(C(=O)c1ccncc1)[C@@H](C)CO2	0	0	0	0	-	0
CCCN1CCN(C(=O)Cn2cccc2C(=O)c2ccccc2)CC1	-	-	0	-	-	-
C[C@@H]1CN([C@@H](C)CO)C(=O)c2cccc(NS(=O)(=O)c3cccs3)c2O[C@@H]1CN(C)CC1CCCCC1	-	0	0	0	0	0
C[C@@H]1CN([C@H](C)CO)C(=O)c2cccc(NC(=O)NC3CCCCC3)c2O[C@@H]1CN(C)Cc1ccc(Oc2ccccc2)cc1	0	0	-	20	0	0
COc1cc(C(=O)N2CCN(C(=O)C3CC3)CC2)cc(OC)c1OC	-	-	0	-	-	-
CC1CCC/C(=C\Nc2ccc(C(=O)O)cc2)C1=O (centres undefined)	-	0	-	0	0	0
C[C@@H]1CCCCO[C@H](CN(C)Cc2ccccc2)[C@H](C)CN([C@H](C)CO)C(=O)c2cc(NC(=O)Cc3ccccc3)ccc2O1	-	0	-	16	0	0
CO[C@H]1CC[C@H]2CCOc3ccc(C#N)cc3C(=O)N(C)CC3(CCCCC3)CC(=O)N(C)C[C@H]1O2	0	0	0	-	-	0

Screening data (PubChem)
